Reference: ChEMBL document CHEMBL1144943, “New amide-bearing benzolactam-based protein kinase C modulators induce enhanced secretion of the amyloid precursor protein metabolite sAPPalpha” (J Med Chem, 2003)

Key:
[1] = molecular target: Protein kinase C alpha type (Homo sapiens, UniProt P17252); assay: Displacement of PDBU from recombinant Protein kinase C alpha with phosphatidylserine
AG06848 cell line = assay: Ability to enhance […] secretion using human fibroblast AG06848 cell line at 1 uM concentration; type: functional; set-up: unit not given here
Outline: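 AD-patient fibroblasts (AG06848) grown to confluence (about 4–5 days), switched to serum-free DMEM for 2 h, then exposed to 1 μM compound for 3 h with DMSO (below 1%) as solvent control. sAPPα in conditioned medium measured by SDS-PAGE immunoblot with antibody 6E10, loading corrected for total cell protein. Densitometry expressed relative to DMSO-treated cells; 3–6 independent experiments.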

Mus musculus [2] = species on record: Mus musculus; assay: Compound was evaluated for induction of hyperplasia after four applications at dose 3 (micro/application); 1-2; type: functional
Mus musculus [3] = species on record: Mus musculus; assay: Compound was evaluated for induction of hyperplasia after four applications at dose 10 (micro/application); 1-3; type: functional
Mus musculus [4] = species on record: Mus musculus; assay: Compound was evaluated for induction of hyperplasia after four applications at dose 1 (micro/application); 1-2; type: functional
Mus musculus [5] = species on record: Mus musculus; assay: Compound was evaluated for induction of hyperplasia after single application at dose 1 (micro/application); 1-2; type: functional
Mus musculus [6] = species on record: Mus musculus; assay: Compound was evaluated for induction of hyperplasia after single application at dose 3 (micro/application); 1-2; type: functional
Mus musculus [7] = species on record: Mus musculus; assay: Compound was evaluated for induction of hyperplasia after single application at dose 10 (micro/application); 1-2; type: functional
Mus musculus [8] = species on record: Mus musculus; assay: Compound was evaluated for induction of hyperplasia after four application at dose 30 (micro/application); type: functional
Mus musculus [9] = species on record: Mus musculus; assay: Compound was evaluated for induction of hyperplasia after single application at dose 100 (micro/application); type: functional
Mus musculus [10] = species on record: Mus musculus; assay: Compound was evaluated for induction of hyperplasia after single application at dose 3 (micro/application); type: functional
Mus musculus [11] = species on record: Mus musculus; assay: Compound was evaluated for induction of hyperplasia after single application at dose 10 (micro/application); type: functional
Mus musculus [12] = species on record: Mus musculus; assay: Compound was evaluated for induction of hyperplasia after four application at dose 300 (micro/application); type: functional
Mus musculus [13] = species on record: Mus musculus; assay: Compound was evaluated for induction of hyperplasia after four application at dose 3 (micro/application); type: functional
Mus musculus [14] = species on record: Mus musculus; assay: Compound was evaluated for induction of hyperplasia after single application at dose 30 (micro/application); type: functional
Mus musculus [15] = species on record: Mus musculus; assay: Compound was evaluated for induction of hyperplasia after four application at dose 10 (micro/application); type: functional
Mus musculus [16] = species on record: Mus musculus; assay: Compound was evaluated for induction of hyperplasia after single application at dose 300 (micro/application); type: functional
Mus musculus [17] = species on record: Mus musculus; assay: Compound was evaluated for induction of hyperplasia after four application at dose 100 (micro/application); type: functional

Row | SMILES | Ki [1] | Activity (AG06848 cell line) | also measured
1 | CC(C)[C@H]1C(=O)N[C@H](CO)Cc2cc(NC(=O)/C=C/C=C/c3cc(C(F)(F)F)cc(C(F)(F)F)c3)ccc2N1C | 5.6 nM | 20 | 
2 | CC(C)[C@H]1C(=O)N[C@H](CO)Cc2cc(NC(=O)/C=C/C=C/c3ccccc3)ccc2N1C | 15.8 nM | 20 | 
3 | CCCCCC(=O)Nc1ccc2c(c1)C[C@@H](CO)NC(=O)[C@H](C(C)C)N2C |  | 30 | 
4 | CCCCCCCCC#Cc1ccc2c(c1)C[C@@H](CO)NC(=O)[C@H](C(C)C)N2C |  | 0 | 
5 | CC(C)[C@H]1C(=O)N[C@H](CO)Cc2cc(NC(=O)/C=C/C=C/c3ccc(/C=C/C(F)(F)C(F)(F)C(F)(F)C(F)(F)C(F)(F)C(F)(F)F)cc3)ccc2N1C | 11.2 nM | 10 | 
6 | CC(C)[C@H]1C(=O)N[C@H](CO)Cc2cc(NC(=O)CCCCc3cc(C(F)(F)F)cc(C(F)(F)F)c3)ccc2N1C | 7.8 nM | 0 | 
7 | CC(C)[C@H]1C(=O)N[C@H](CO)Cc2cc(NC(=O)CCCCc3ccc(C(F)(F)F)cc3)ccc2N1C | 12.5 nM | 30 | Epidermal thickness (Mus musculus [2]): 1; Epidermal thickness (Mus musculus [3]): 1; Epidermal thickness (Mus musculus [4]): 1; Epidermal thickness (Mus musculus [5]): 1; Epidermal thickness (Mus musculus [6]): 1; Epidermal thickness (Mus musculus [7]): 1
8 | C/C=C/C=C/C(=O)Nc1ccc2c(c1)C[C@@H](CO)NC(=O)[C@H](C(C)C)N2C | 1970 nM | 10 | 
9 | CC(C)[C@H]1C(=O)N[C@H](CO)Cc2cc(NC(=O)CCCCc3ccc(CCC(F)(F)C(F)(F)C(F)(F)C(F)(F)C(F)(F)C(F)(F)F)cc3)ccc2N1C | 9.2 nM | 20 | 
10 | CC(C)[C@H]1C(=O)N[C@H](CO)Cc2cc(NC(=O)CCCCc3ccccc3)ccc2N1C | 34.2 nM | 30 | 
11 | CC(C)[C@H]1C(=O)N[C@H](CO)Cc2cc(NC(=O)/C=C/C=C/c3ccc(C(F)(F)F)cc3)ccc2N1C | 11.9 nM | 40 | Epidermal thickness (Mus musculus [8]): 1; Epidermal thickness (Mus musculus [9]): 1; Epidermal thickness (Mus musculus [10]): 1; Epidermal thickness (Mus musculus [11]): 1; Epidermal thickness (Mus musculus [12]): 3; Epidermal thickness (Mus musculus [13]): 1; Epidermal thickness (Mus musculus [14]): 1; Epidermal thickness (Mus musculus [15]): 1; Epidermal thickness (Mus musculus [16]): 2; Epidermal thickness (Mus musculus [17]): 2
